For 7 compounds, EC50 results are on record in ChEMBL document CHEMBL3046215, “Aliphatic ketones from Ruta chalepensis (Rutaceae) induce paralysis on root knot nematodes” (J Agric Food Chem, 2011).

Converted amounts (≈) assume the structure as drawn.

Common to all, as to type: functional, organism-based
The subject of assay [1] is Meloidogyne javanica. Nature of the assay: Nematicidal activity against second-stage juvenile Meloidogyne javanica (root-knot nematode) assessed as paralysis measured after 1 day. Particulars: 24 h. Summed up:
(§1)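 Compounds diluted from ethanol stocks into water with Tween 20 (final ≤1% ethanol, ≤0.3% Tween). Motile vs paralyzed scored microscopically; Schneider-Orelli correction for water-control paralysis; EC50 by log-logistic regression; six replicates, two experiments.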

In assay [2] the test system is Meloidogyne javanica. The assay can be described thus: Nematicidal activity against second-stage juvenile Meloidogyne javanica (root-knot nematode) assessed as paralysis measured after 1 hr. Summed up:
as §1

In assay [3] the test system is Meloidogyne incognita. Nature of the assay: Nematicidal activity against second-stage juvenile Meloidogyne incognita (root-knot nematode) assessed as paralysis measured after 1 day. Particulars: 24 h. Put shortly:
as §1

The subject of assay [4] is Meloidogyne incognita. The assay can be described thus: Nematicidal activity against second-stage juvenile Meloidogyne incognita (root-knot nematode) assessed as paralysis measured after 1 hr. Put shortly: as §1

Broadly, the EC50 is the concentration needed to bring the measured effect to its halfway point. Take `CCCCCCCCC(C)=O` [2-DECANONE]: the EC50 in assay [1] was 55.9 µg/mL (≈ 358 µM); in assay [2], above 500 µg/mL; in assay [3], 55.6 µg/mL (≈ 356 µM); in assay [4] it was 235 µg/mL (≈ 1500 µM).
For `CCCCCCCCCCC(C)=O` [2-DODECANONE] the same measures were 59.9 µg/mL (≈ 325 µM), above 500 µg/mL, 33.8 µg/mL (≈ 183 µM) and above 500 µg/mL.
In the case of `CCCCCCCC(C)O` (stereo not drawn) [2-NONANOL], the EC50 in assay [1] was found to be 137 µg/mL (≈ 950 µM); in assay [2], 178 µg/mL (≈ 1230 µM); in assay [3], 108 µg/mL (≈ 746 µM); in assay [4], 130 µg/mL (≈ 899 µM).
For `CCCCCCCC(C)=O` [2-NONANONE], in that order: 119 µg/mL (≈ 837 µM), 357 µg/mL (≈ 2510 µM), 118 µg/mL (≈ 832 µM) and 279 µg/mL (≈ 1960 µM).
For `CCCCCCCCCCCC(C)=O` [2-TRIDECANONE] the same measures were 200 µg/mL (≈ 1010 µM), above 500 µg/mL, 204 µg/mL (≈ 1030 µM) and above 500 µg/mL.
For `CCCCCCCCCC(C)=O` [METHYL NONYL KETONE], in that order: 22.5 µg/mL (≈ 132 µM), above 500 µg/mL, 20.6 µg/mL (≈ 121 µM) and above 500 µg/mL.
Take `CCCCCCCCOC(C)=O` [OCTYL ACETATE]: the EC50 in assay [1] was found to be 61.4 µg/mL; in assay [2], 111 µg/mL; in assay [3] it was 37.3 µg/mL; in assay [4] it was 61.6 µg/mL.
